Reference: ChEMBL document CHEMBL3600329, “Synthesis, biological profiling and mechanistic studies of 4-aminoquinoline-based heterodimeric compounds with dual trypanocidal-antiplasmodial activity” (Bioorg Med Chem, 2015)

Key:
[1] = tested on: Trypanosoma brucei; assay: Trypanocidal activity against bloodstream form of Trypanosoma brucei 221 assessed as inhibition of parasite growth at pH 7.4 after 48 hrs by Spectramax plate reader analysis; format: functional, organism-based; conditions: Trypanosoma brucei, 221, 48 h
Method in brief: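 Bloodstream-form T. brucei strain 221 grown at 37 °C in modified Iscove's medium; log-phase cells diluted to 0.25 × 10^5 mL⁻¹, exposed to a range of compound concentrations in triplicate at 37 °C. Resazurin added after 48 h, read after a further 16 h. IC50 and IC90 = concentrations inhibiting growth 50% and 90%; mean of triplicate experiments ± SEM.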

[2] = tested on: Plasmodium falciparum; assay: Antiplasmodial activity against chloroquine-resistant Plasmodium falciparum K1 infected in human A+ erythrocytes assessed as inhibition of parasite growth after 48 hrs by LDH assay; format: functional, organism-based; conditions: K1, 48 h
Method in brief: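 Ring-stage cultures in human A+ erythrocytes (RPMI 1640, A+ serum, D-glucose), 2.5% haematocrit, 1% parasitaemia; twofold serial dilutions in duplicate, DMSO ≤0.5% final. 48 h at 37 °C under 93% N2/3% O2/4% CO2. Growth read as lactate dehydrogenase activity (APAD, lactate, diaphorase, NBT; 550 nm); % inhibition vs controls; IC50 by linear regression; mean of triplicate experiments.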

[3] = tested on: L6; assay: Cytotoxicity against rat L6 cells assessed as inhibition of cell growth after 6 days by Spectramax fluorescence plate reader analysis; format: cell-based; conditions: L6, 144 h
Method in brief: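 L6 rat skeletal myoblasts seeded at 1×10^4 mL⁻¹ in growth medium containing a range of compound concentrations, incubated 6 days at 37 °C; resazurin added, fluorescence read after a further 8 h. IC50 = concentration inhibiting growth by 50%; mean of triplicate experiments ± SEM.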

[4] = Selectivity index, ratio of IC50 for rat L6 cells to IC50 for bloodstream form of Trypanosoma brucei 221; format: toxicity, cell-based; conditions: read-out: Ratio IC50
Method in brief: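 IC50 ratio, L6 over T. brucei. L6 cells seeded at 1×10^4 mL⁻¹ with compound, 6 days at 37 °C, then resazurin, 8 h more, fluorescence read. Log-phase bloodstream T. brucei 221 in modified Iscove's medium at 0.25 × 105 mL⁻¹, compound range in triplicate, 37 °C; resazurin at 48 h, read after 16 h more.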

[5] = Selectivity index, ratio of IC50 for rat L6 cells to IC50 for chloroquine-resistant Plasmodium falciparum K1; format: toxicity, cell-based; conditions: read-out: Ratio IC50
Method in brief: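 IC50 ratio, L6 over P. falciparum K1. L6 cells seeded at 1×10^4 mL⁻¹ with compound, 6 days at 37 °C, resazurin added, fluorescence after 8 h. Parasites in A+ erythrocytes (2.5% haematocrit, 1% parasitaemia) with twofold dilutions, 48 h at 37 °C in low-oxygen gas; growth read by LDH activity at 550 nm.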

[6] = biological target: Trypanothione reductase (Trypanosoma brucei brucei, UniProt P39051); assay: Inhibition of Trypanosoma brucei recombinant Trypanothione reductase assessed as decrease in (T[SH]2) formation using trypanothione disulfide as substrate after 15 mins by colorimetric analysis
[7] = Inhibition of beta-haematin formation by microplate reader analysis relative to hemin; format: physicochemical
Method in brief: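 Haemin chloride (8 mM stock in DMSO) mixed with serial compound dilutions (0.5-32 mM) in 25% DMSO; formation initiated with 8 M acetate buffer pH 5.0, 18 h at 37 °C. Pellets washed with DMSO, β-haematin dissolved in 0.1 M NaOH, OD 400 nm read versus drug-free controls; BHIA50 expressed as compound equivalents relative to haemin, by linear regression.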

[8] = tested on: Trypanosoma brucei; assay: Selectivity index, ratio of IC50 for inhibition of Trypanosoma brucei recombinant Trypanothione reductase to IC50 for trypanocidal activity against bloodstream form of Trypanosoma brucei 221

Chain of Trypanothione reductase (P39051 whole entry): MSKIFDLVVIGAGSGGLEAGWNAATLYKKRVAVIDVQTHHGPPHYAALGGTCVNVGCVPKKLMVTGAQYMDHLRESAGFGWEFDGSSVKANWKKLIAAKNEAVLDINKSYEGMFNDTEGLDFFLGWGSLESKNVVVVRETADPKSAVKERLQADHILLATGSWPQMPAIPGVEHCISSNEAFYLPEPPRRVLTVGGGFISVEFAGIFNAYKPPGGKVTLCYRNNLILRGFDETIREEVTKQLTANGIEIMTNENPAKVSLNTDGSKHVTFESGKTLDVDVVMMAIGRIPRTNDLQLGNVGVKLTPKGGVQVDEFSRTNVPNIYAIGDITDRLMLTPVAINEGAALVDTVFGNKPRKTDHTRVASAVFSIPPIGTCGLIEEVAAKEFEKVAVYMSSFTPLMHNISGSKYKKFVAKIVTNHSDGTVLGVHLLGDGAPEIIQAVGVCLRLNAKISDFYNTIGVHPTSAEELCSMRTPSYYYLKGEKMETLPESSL

Molecule `CC1=CC2Cc3nc4cc(Cl)ccc4c(NCCCCCCCCNc4c5c(nc6ccccc46)CCCC5)c3C(C1)C2` (stereo unspecified) has an IC50 [1] of 150 nM, an IC90 [1] of 290 nM and an IC50 [2] of 390 nM. The IC50 [3] was 1110 nM, the selectivity ratio [4] was 7.4 and the selectivity ratio [5] was 2.8. It also gave an IC50 [6] of 870 nM, an IC50 [7] of 0.19 equiv and a Ratio IC50 [8] of 6.
Work on `CN(C)[C@@H]1C(O)=C(C(N)=O)C(=O)[C@@]2(O)C(O)=C3C(=O)c4c(O)cccc4[C@@](C)(O)[C@H]3C[C@@H]12` [TETRACYCLINE] yielded an IC50 [7] greater than 4 equiv.
`CC1=CC2Cc3nc4cc(Cl)ccc4c(N)c3C(C1)C2` (stereo unspecified) [HUPRINE Y] showed an IC50 [6] of 5000 nM, an IC50 [7] greater than 4 equiv and a Ratio IC50 [8] of 8.2.
Work on `COc1cc2c(cc1OC)CC(CC1CCN(CCCNc3c4c(nc5cc(Cl)ccc35)CC3C=C(C)CC4C3)CC1)C2` (stereo unspecified) yielded an IC50 [1] of 170 nM, an IC90 [1] of 350 nM and an IC50 [3] of 2060 nM. For the same molecule, the selectivity ratio [4] was 12, the IC50 [6] was 4880 nM and the IC50 [7] was 0.42 equiv. The Ratio IC50 [8] was 29.
Work on `CCN(CC)CCCC(C)Nc1ccnc2cc(Cl)ccc12` (stereo unspecified) [CHLOROQUINE] yielded an IC50 [7] of 0.14 equiv.
